Screening data (PubChem BioAssay)
Only some compounds are listed: those with a hit (about 1.3% of all), similar ones and a draw of the others.
HNF4A DNA FP: change in binding of human HNF4A to DNA, primary screen, biochemical, fluorescence polarization, FITC-DNA | Hepatocyte nuclear factor 4-alpha (Homo sapiens), P41235 | 1 h | activity change, % at 10 µM | 360,000 compounds, 0.3% hits | AID 1224865, 2016; in the data active = activity change above about 30%, passing the limit was not always enough
XiGFP reactiv: activators of inactive X chromosome reactivation, primary screen, imaging, XiGFP fibroblasts, GFP high-content imaging, set 2 | XiGFP mouse fibroblasts, % GFP-positive cells imaging, 3 d; cells co-treated with 5-aza-dC sensitizer; scaled so ellipticine positive control = 100% | activation, % at 7.58 µM | 360,000 compounds, 0.055% hits | AID 743238, 2013;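 active = mean normalized replicate activation at least 10% and every replicate at or above 10%; inconclusive = only one of the two criteria met; inactive = mean below 10% and not all replicates reach 10%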;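 note: 0% = median of on-plate neutral control wells and 100% = ellipticine 6 µM median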
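Material: XiGFP fibroblasts, SV40-immortalized; Buffer or medium: DMEM containing 5-aza-dC; Compound dosing: single point; Times: 3 days compound exposure.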
CSN inh: inhibitors of CSN-mediated cullin deneddylation, primary screen, biochemical, fluorescence polarization, uHTS. inhibition, % at 12.5 µM. Purified CSN, SCF-Nedd8-OG deneddylation. AID 651999, 2013. COP9 signalosome complex subunit 5 (Homo sapiens), Q92905. 360,000 compounds, 0.38% hits;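 active = pattern-corrected inhibition above about 35%, with an unprinted fluorescence ratio check between 0.5 and 1.5, limit read from the data, passing the limit was not always enough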;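 note: 0% = enzyme with substrate and 100% = substrate without enzyme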
Target sequence (Q92905 whole entry, looked up, one chain of several): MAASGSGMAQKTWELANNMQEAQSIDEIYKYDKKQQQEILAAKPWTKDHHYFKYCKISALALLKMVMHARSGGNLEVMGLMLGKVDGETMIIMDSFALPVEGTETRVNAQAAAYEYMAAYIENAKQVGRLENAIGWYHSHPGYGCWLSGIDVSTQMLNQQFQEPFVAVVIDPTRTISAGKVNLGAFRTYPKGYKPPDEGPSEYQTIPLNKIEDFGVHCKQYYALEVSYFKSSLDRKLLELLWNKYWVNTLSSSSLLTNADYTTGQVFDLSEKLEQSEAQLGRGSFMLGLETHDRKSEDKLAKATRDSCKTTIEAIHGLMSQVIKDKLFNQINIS
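test system = HEK293T-derived human Csn5 enzyme | amount = 0.24 nM Csn5 enzyme, final concentration | medium = Tris/NaCl/DTT buffer, pH 7.5 | schedule = 90 min reaction at room temperature | signal = FP | evaluation = inhibition of Csn5 cleavage, % | compound dosing = single dose of 12.5 µM compound with 0.25% DMSO | probe or stimulus = 10 nM SCFSkp2-Nedd8OG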
TPT1 inh: Candida albicans TPT1 enzyme inhibitors, primary screen, biochemical, fluorescence polarization. AID 1962, 2009. tRNA 2'-phosphotransferase TPT1 (Candida albicans SC5314). recombinant caTPT1, FP RNA substrate dephosphorylation. 300,000 compounds, 0.81% hits. inhibition, % at 5 µM;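 active = inhibition above the mean of all tested compounds plus 3 SD, set per screening campaign, cut at about 24% in these data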;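 note: plate controls were DMSO alone for no effect and ferristatin control at 100 nM for full effect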
Rpn11 inh: Rpn11 (PSMD14) deubiquitinase inhibitors, primary screen, biochemical, fluorescence polarization, uHTS. inhibition, % at 20 µM. 360,000 compounds, 0.59% hits. human 26S proteasome, Ub4-pepOG fluorescence polarization; 20S core pre-blocked with epoxomicin;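 active = inhibition at 20 µM, scaled to each plate's controls, above about 33%, limit read from the data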
Target sequence (O00487 whole entry, looked up): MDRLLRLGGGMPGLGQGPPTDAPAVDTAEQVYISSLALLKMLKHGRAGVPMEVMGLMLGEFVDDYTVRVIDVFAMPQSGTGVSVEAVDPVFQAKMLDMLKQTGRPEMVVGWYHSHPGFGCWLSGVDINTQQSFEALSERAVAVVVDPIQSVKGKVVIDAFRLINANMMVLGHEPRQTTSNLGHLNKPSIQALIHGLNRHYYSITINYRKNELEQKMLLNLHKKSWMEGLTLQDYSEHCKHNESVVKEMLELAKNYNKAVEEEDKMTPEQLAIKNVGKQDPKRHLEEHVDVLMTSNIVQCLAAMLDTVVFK
aDG glyco act: activators of alpha-DG glycosylation, primary screen, uHTS, Pro5-aDG cells, AlphaScreen; 360,000 compounds, 0.22% hits; activation, % at 10 µM; AID 624168, 2012; alpha-DG glycosylation AlphaScreen (IIH6); 0% Pro5, 100% B10-LARGE cell signal;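 active = activation of at least 8% versus controls, or a plate z-score of at least 8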;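 note: Pro5 are CHO cells carrying HIG-tagged alpha-DG that lacks glycosylation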
The depositor's hits bear a star; ? = inconclusive; nt = no result given; ! = repeats disagree.

SMILES | HNF4A DNA FP | XiGFP reactiv | CSN inh | TPT1 inh | Rpn11 inh | aDG glyco act
O=C(C[n+]1ccc(CCSc2ccc(F)cc2)cc1)c1ccccc1 | 128 | nt | 105* | 15 | 82* | 0
COc1ccc(NC(=O)Nc2ccc3c(c2)C(=O)N(C)C[C@@H](OC)[C@@H](C)CN[C@@H](C)CO3)cc1 | nt | 1 | nt | nt | nt | nt
CCC(CNc1cc(OC)cc2cccnc12)NC1CCCCC1 (stereo unspecified) | 5 | 0 | -33 | -130 | -37 | 7.1*
C[C@@H]1CN([C@@H](C)CO)C(=O)c2cc(NC(=O)c3ccncc3)ccc2O[C@H]1CN(C)CC1CCCCC1 | nt | 0 | nt | nt | nt | nt
CC(CCC(C)C(C)(C)C)[C@@H]1CC[C@H]2C3C[C@H](OS(O)(=S)=S)[C@H]4C[C@H](OS(O)(=S)=S)[C@@H](OS(O)(=S)=S)C[C@]4(C)[C@H]3CC[C@]12C (stereo partly specified) (tested in a mixture with another compound) | -82 | nt | 35* | nt | 133* | 1
CO[C@H]1CN(C)C(=O)c2cc(NS(=O)(=O)c3ccc(C)cc3)ccc2OC[C@@H](C)NC[C@H]1C | nt | 0 | nt | nt | nt | nt
CC(=O)Nc1nc(COc2ccccc2)cs1 | 4 | nt | -4 | 0 | 0 | 0
N#Cc1sc2nc(-c3ccccc3)cc(-c3ccco3)c2c1N | 11 | nt | 40* | 10 | 14 | 0
Cc1cc(N)nc(SCC(=O)N2C(C)CCCC2C)n1 (stereo unspecified) | 2 | 0 | 3 | 1 | -1 | 0
COc1ccc(C2CC(c3cccs3)=NN2C(=O)COC(=O)C2CCCCC2)cc1OC (stereo unspecified) | -2 | 0 | -6 | -6 | -3 | 0
C[C@@H]1CN([C@H](C)CO)C(=O)Cc2cc(NC(=O)Cn3cnnn3)ccc2O[C@H]1CN(C)Cc1ccc(-c2ccccc2)cc1 | nt | 0 | nt | nt | nt | nt
CCCN(C)C[C@H]1OCCCC[C@@H](C)Oc2ccc(NC(=O)Nc3ccc(C(F)(F)F)cc3)cc2C(=O)N([C@H](C)CO)C[C@H]1C | nt | 0 | nt | nt | nt | nt
CCN(CCNC(=O)C1CCN(Cc2nc(-c3ccc(Cl)cc3)oc2C)CC1)c1ccccc1 | 63* | nt | -3 | 0 | -2 | 2
CCCc1cn(CC[C@@H]2CC[C@H](NC(=O)C3CCCC3)[C@H](CO)O2)nn1 | nt | 0 | nt | nt | nt | nt
C[C@@H]1CN([C@@H](C)CO)C(=O)c2cccc(NC(=O)C3CC3)c2O[C@@H]1CN(C)S(=O)(=O)c1cn(C)cn1 | nt | 0 | nt | nt | nt | nt
COc1ccc2c(c1)CCc1c(C(=O)Nc3cc(C)n(Cc4ccc(Cl)cc4)n3)noc1-2 | -5 | nt | 91* | -1 | -2 | 0
CC(C)NC(=O)Nc1cccc2c1O[C@H](CN(C)C(=O)NC(C)C)[C@H](C)CN([C@@H](C)CO)C2=O | nt | 1 | nt | nt | nt | nt
CCCCCC[n+]1ccccc1/C=C/c1ccc(N(C)C)cc1 | 121* | 16* | 100 | nt | nt | 1
COc1ccc2nc(-n3c(C)ccc3C)sc2c1 | 4 | nt | 4 | -1 | 1 | 0
Cc1ccc(NC(=O)c2ccc(Cl)c(N3C(=O)CCC3=O)c2)cc1 | 55* | 0 | -1 | 1 | -4 | 0
Cc1cc(N)ccc1N1CCCC1 | 12 | nt | 16 | -4 | 90* | 0
C#CCOCCOCCOCCNc1nc(N2CCN(C(=O)CCCCCCCCCCNC(=O)[C@H](CCCCN)n3cc(C)nn3)CC2)nc(N2CCN(C(=O)CCCCCCCCCCNC(=O)[C@H](CCCCN)n3cc(CCCC(=O)O)nn3)CC2)n1 | 38* | nt | 14 | -5 | -23 | 0
COc1ccc2c3c([nH]c2c1)[C@@H](CO)N(C(=O)CC1CC1)CC31CCN(C(=O)CC2CC2)CC1 | nt | 0 | nt | nt | nt | nt
COCC(C)n1c(C)cc(C(=O)COC(=O)c2c(C)nn(-c3ccccc3)c2C)c1C (stereo unspecified) | 1 | nt | 1 | 0 | 1 | 0
Cc1ccc(S(=O)(=O)Nc2ccc3c(c2)C(=O)N([C@H](C)CO)C[C@H](C)[C@H](CN(C)C(=O)CCC(F)(F)F)OCCCC[C@@H](C)O3)cc1 | nt | 0 | nt | nt | nt | nt
SMILES | HNF4A DNA FP | XiGFP reactiv | CSN inh | TPT1 inh | Rpn11 inh | aDG glyco act
O=S(=O)(NCc1ccncc1)c1ccc(Br)s1 | 0 | nt | 1 | 3 | -2 | 8.9*
COc1ccc(-c2csc3nc(-c4ccc(C)cc4)oc(=O)c23)cc1OC | 48* | 0 | -3 | 1 | 4 | 0
COc1cc(CNCCc2ccccc2)ccc1OCC(=O)NC(C)(C)C | 0 | nt | 106* | 0 | -3 | 1
O=C(c1cccc([N+](=O)[O-])c1)c1ccc2[nH]c(=O)[nH]c2c1 | 4 | 1 | 97* | 4 | -4 | 0
CCOC(=O)C1=CCC(c2ccccc2)N(S(=O)(=O)c2ccccc2C)C1 (stereo unspecified) | 4 | 0 | 92* | nt | 6 | 0
O=C1C=C(Nc2ccccc2)c2ccccc2C1=O | 2 | 0 | 11 | nt | 2 | 11*
CC(C)OCCCNc1ncnc2c1[nH]c1ccccc12 | -1 | nt | 3 | -1 | 2 | 5.4*
CCc1ccc(NC2=CC(=O)C(=O)c3ccccc32)cc1 | 0 | 0 | 5 | nt | -11 | 5.4*
COc1cccc(CN2CC3(CCN(C(C)=O)CC3)c3c(n(C)c4cc(OC)ccc34)[C@@H]2CO)c1 | nt | 0 | nt | nt | nt | nt
Cc1cc(C(=O)Nc2cccc3c2O[C@@H](CN(C)Cc2ccccc2)[C@H](C)CN([C@H](C)CO)C3=O)n(C)n1 | nt | 0 | nt | nt | nt | nt
CCC(=O)N(C)C[C@@H]1Oc2cc(C#CC3CCCCC3)ccc2S(=O)(=O)N([C@@H](C)CO)C[C@H]1C | nt | 0 | nt | nt | nt | nt
C[C@@H]1CN([C@@H](C)CO)C(=O)c2cc(NC(=O)CCC(F)(F)F)ccc2O[C@@H]1CN(C)Cc1ccncc1 | nt | 0 | nt | nt | nt | nt
O=[N+]([O-])c1cc(C(F)(F)F)cc([N+](=O)[O-])c1NCCCN1CCOCC1 | 62* | 0 | -4 | -3 | -4 | 1
C[C@@H]1CC(=O)N[C@@H](c2ccccc2)C/C=C\C[C@H](c2ccc3c(c2)OCO3)NC1=O | nt | 0 | nt | nt | nt | nt
COc1ccc(Cc2c(-c3ccc(F)cc3)nc3c(C)cc(Br)cn23)c(C)c1 | 19 | 0 | 9 | nt | 34 | 0
CCCN1C(=O)/C(=C/c2c(NCCCOCC)nc3c(C)cccn3c2=O)SC1=S | 50* | nt | 38* | nt | 78* | 0
CCc1ccccc1NC(=O)CN1CCN(C(=O)CNC(=O)Cc2cccc3ccccc23)CC1 | 34* | 0 | 4 | nt | -5 | 0
